# Test results reported in ChEMBL document CHEMBL2439950, “Arylamino methylene bisphosphonate derivatives as bone seeking matrix metalloproteinase inhibitors” (Bioorg Med Chem, 2013).
# Experiments:
# [1] = Cytotoxicity against human HepG2 cells assessed as cell viability at 100 uM after 48 hrs by MTT assay; format: cell-based; conditions: read-out: Activity
# Outline: (§1)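 J774 A.1 cells were grown in DMEM and HepG2 in MEM, each with 10% FBS, penicillin, streptomycin and 2 mM L-glutamine, at 37 °C in 5% CO2. Seeded at 1-5·10^4 cells/well with half-log diluted compounds, 1% DMSO final, for 48 h. MTT was added to 0.5 mg/mL final for 3-4 h, solubilized in 50% DMSO/50% EtOH, and read at 570 nm. Background came from Triton X-100 lysed wells, and viability was taken relative to untreated controls.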
# [2] = target: Matrix metalloproteinase-9 (Homo sapiens, UniProt P14780); assay: Inhibition of MMP9 catalytic domain (unknown origin) using Mca-Pro-Leu-Gly-Leu-Dpa-Ala-Arg-NH2 as substrate incubated for 30 mins prior to substrate addition measured after 2 to 4 hrs by fluorometric assay
# Matrix metalloproteinase-9, sequence (P14780 whole entry, the tested form may be a part): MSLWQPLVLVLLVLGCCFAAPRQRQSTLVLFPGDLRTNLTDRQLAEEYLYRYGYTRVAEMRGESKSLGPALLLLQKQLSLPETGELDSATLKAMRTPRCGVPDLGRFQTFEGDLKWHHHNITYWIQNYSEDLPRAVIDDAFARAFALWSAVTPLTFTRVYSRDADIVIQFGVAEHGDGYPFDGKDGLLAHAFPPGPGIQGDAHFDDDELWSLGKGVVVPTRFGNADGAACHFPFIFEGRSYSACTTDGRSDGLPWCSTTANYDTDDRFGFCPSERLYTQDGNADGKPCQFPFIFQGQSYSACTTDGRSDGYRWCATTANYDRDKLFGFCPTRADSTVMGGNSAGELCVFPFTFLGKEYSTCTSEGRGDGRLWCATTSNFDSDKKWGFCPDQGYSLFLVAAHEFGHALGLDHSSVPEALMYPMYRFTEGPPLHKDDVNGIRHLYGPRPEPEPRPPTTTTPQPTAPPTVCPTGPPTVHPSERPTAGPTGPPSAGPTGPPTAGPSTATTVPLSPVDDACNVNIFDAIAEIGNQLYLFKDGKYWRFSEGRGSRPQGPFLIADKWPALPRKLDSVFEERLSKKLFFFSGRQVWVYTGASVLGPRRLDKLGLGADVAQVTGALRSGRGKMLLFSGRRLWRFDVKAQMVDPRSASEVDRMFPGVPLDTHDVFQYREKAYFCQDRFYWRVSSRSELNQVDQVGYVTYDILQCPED
# Outline: (§2)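 Catalytic domains of MMP-8, MMP-9 or MMP-14 were preincubated 30 min at 25 °C with inhibitor (six concentrations, 0.1 nM–100 μM) in 50 mM Tris-HCl pH 7.5, 200 mM NaCl, 1 mM CaCl2, 1 μM ZnCl2, 0.05% Brij-35, 1% DMSO. Substrate was added to 2.5 μM final for 2–4 h at 37 °C, then acetic acid stop. Fluorescence read at 340/405 nm, in triplicate; IC50 fitted from percent inhibition.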
# Neutrophil collagenase = Neutrophil collagenase (Homo sapiens, UniProt P22894); assay: Inhibition of MMP8 catalytic domain (unknown origin) using Mca-Pro-Leu-Gly-Leu-Dpa-Ala-Arg-NH2 as substrate incubated for 30 mins prior to substrate addition measured after 2 to 4 hrs by fluorometric assay; outline: as §2
# Neutrophil collagenase, sequence (P22894 whole entry, the tested form may be a part): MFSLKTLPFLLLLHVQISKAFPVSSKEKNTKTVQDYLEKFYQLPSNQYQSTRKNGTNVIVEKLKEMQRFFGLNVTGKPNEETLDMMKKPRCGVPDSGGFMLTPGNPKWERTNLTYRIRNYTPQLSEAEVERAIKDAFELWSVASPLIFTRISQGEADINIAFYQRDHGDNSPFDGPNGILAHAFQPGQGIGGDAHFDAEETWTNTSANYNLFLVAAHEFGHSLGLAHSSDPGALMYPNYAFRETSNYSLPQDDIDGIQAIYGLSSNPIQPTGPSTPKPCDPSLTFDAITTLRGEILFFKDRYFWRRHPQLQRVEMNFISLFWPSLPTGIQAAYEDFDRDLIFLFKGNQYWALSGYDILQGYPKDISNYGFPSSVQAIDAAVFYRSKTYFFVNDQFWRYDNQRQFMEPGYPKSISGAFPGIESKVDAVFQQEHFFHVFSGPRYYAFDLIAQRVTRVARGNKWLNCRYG
# [3] = target: 72 kDa type IV collagenase (Homo sapiens, UniProt P08253); assay: Inhibition of APMA-activated recombinant human MMP2 using Mca-Pro-Leu-Gly-Leu-Dpa-Ala-Arg-NH2 as substrate incubated for 30 mins prior to substrate addition measured after 2 to 4 hrs by fluorometric assay
# 72 kDa type IV collagenase, sequence (P08253 whole entry): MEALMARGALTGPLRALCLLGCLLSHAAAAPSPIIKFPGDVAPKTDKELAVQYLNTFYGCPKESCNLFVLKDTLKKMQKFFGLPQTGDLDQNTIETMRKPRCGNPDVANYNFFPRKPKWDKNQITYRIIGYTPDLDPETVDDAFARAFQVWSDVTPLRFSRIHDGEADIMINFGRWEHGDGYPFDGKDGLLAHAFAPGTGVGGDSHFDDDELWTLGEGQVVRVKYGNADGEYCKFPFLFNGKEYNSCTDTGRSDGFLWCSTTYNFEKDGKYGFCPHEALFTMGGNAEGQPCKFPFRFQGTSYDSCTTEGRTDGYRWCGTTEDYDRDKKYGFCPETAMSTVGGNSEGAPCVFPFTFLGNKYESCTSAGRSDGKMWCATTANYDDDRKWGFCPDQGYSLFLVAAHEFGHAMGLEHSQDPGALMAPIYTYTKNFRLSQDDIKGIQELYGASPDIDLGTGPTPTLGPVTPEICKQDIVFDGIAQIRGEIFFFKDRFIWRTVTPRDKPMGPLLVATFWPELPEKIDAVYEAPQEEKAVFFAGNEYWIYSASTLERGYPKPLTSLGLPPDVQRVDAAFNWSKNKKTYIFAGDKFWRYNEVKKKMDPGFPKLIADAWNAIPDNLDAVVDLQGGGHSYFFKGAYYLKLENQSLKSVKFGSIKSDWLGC
# Outline: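 Human pro-MMP-2 was activated with 2 mM APMA for 1 h at 37 °C. Enzyme and inhibitor (six concentrations, 0.1 nM–100 μM) were preincubated 30 min at 25 °C in Tris-HCl pH 7.5 buffer with NaCl, CaCl2, ZnCl2, Brij-35 and 1% DMSO. Substrate was added to 2.5 μM final, run 2–4 h at 37 °C, and stopped with 3% acetic acid. Fluorescence read at ex 340/em 405 nm, in triplicate; IC50 from percent inhibition versus no-inhibitor controls.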
# Hydroxyapatite = assay: Binding affinity to bone mineral hydroxyapatite assessed as adsorbed level at 100 uM after 2 hrs by UV-spectrophotometric analysis
# Outline: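 Duplicate 5 ml aliquots of 100 μM bisphosphonic acid in 50 mM Tris-HCl pH 7.5, stirred with 4 mg hydroxyapatite at 37 °C for 2 h. After centrifugation (10 min, 8000 rpm) and 0.22 μm filtration, supernatant absorbance was quantified against calibration lines.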
# [4] = target: Matrix metalloproteinase-14 (Homo sapiens, UniProt P50281); assay: Inhibition of MMP14 catalytic domain (unknown origin) using Mca-Pro-Leu-Gly-Leu-Dpa-Ala-Arg-NH2 as substrate incubated for 30 mins prior to substrate addition measured after 2 to 4 hrs by fluorometric assay; outline: as §2
# [5] = Cytotoxicity against mouse J774A1 cells assessed as cell viability at 100 uM after 48 hrs by MTT assay; format: functional; conditions: J774.A1, 48 h, read-out: Activity; outline: as §1
SMILES,IC50 [2] [µM],IC50 (Neutrophil collagenase) [µM],IC50 [3] [µM],Activity (Hydroxyapatite) [%],IC50 [4] [µM],"viability at 48 h, 100 µM [1] [%]",viability at 100 µM [5] [%]
O=P(O)(O)C(Nc1ccc(C(F)(F)F)cc1)P(=O)(O)O,> 100,> 100,15,42.5,> 100,100,53
O=P(O)(O)C(Nc1ccc(Cl)cc1)P(=O)(O)O [(4-CHLOROPHENYLAMINO)METHYLENEDIPHOSPHONIC ACID],> 100,> 100,> 100,64.2,> 100,97,86
O=[N+]([O-])c1cccc(NC(P(=O)(O)O)P(=O)(O)O)c1 [(3-NITROPHENYLAMINO)METHYLENEDIPHOSPHONIC ACID],> 100,> 100,15.5,57.8,> 100,83,54
"O=P(O)(O)C(Nc1ccc(Cl)cc1Cl)P(=O)(O)O [2,4-DICHLOROPHENYLAMINOMETHYLENEBISPHOSPHONIC ACID]",> 100,> 100,> 100,56.8,> 100,73,59
O=P(O)(O)C(Sc1ccc(Cl)cc1)P(=O)(O)O [TILUDRONIC ACID],> 100,32,7.2,51.5,30.5,61,14
O=P(O)(O)C(Nc1ccc(Oc2ccc(Br)cc2)cc1)P(=O)(O)O,87,43,2.8,60.7,49.5,90,15.3
O=[N+]([O-])c1cc(NC(P(=O)(O)O)P(=O)(O)O)ccc1F,> 100,> 100,25,66.2,> 100,69,69
O=P(O)(O)C(Nc1ccccc1)P(=O)(O)O [(PHENYLAMINO)METHYLENEDIPHOSPHONIC ACID],> 100,> 100,> 100,58,> 100,96,68
Cc1ccc(NC(P(=O)(O)O)P(=O)(O)O)cc1 [(P-TOLYLAMINO)METHYLENEDIPHOSPHONIC ACID],> 100,36,> 100,23.9,> 100,104,83
O=P(O)(O)C(Nc1ccc(Oc2ccc(Cl)cc2)cc1)P(=O)(O)O,55,39.9,2.1,52.1,76,87,73
O=P(O)(O)C(O)(Cn1ccnc1)P(=O)(O)O [ZOLEDRONIC ACID],52,17.6,7,–,12.6,–,–
"O=P(O)(O)C(Nc1ccc(Cl)c(Cl)c1)P(=O)(O)O [3,4-DICHLOROPHENYLAMINOMETHYLENEBISPHOSPHONIC ACID]",> 100,25.5,> 100,53.5,20,98,81

# Continued, in another order:
IC50 [2] [µM],IC50 (Neutrophil collagenase) [µM],IC50 [3] [µM],Activity (Hydroxyapatite) [%],IC50 [4] [µM],SMILES,"viability at 48 h, 100 µM [1] [%]",viability at 100 µM [5] [%]
6,61,6.4,51.6,69,O=P(O)(O)C(Nc1cccc2ccccc12)P(=O)(O)O,98,33
> 100,> 100,28.2,61.2,> 100,O=P(O)(O)C(Nc1ccc(F)cc1)P(=O)(O)O,94,80.4
> 100,> 100,36,76,> 100,N#Cc1ccc(NC(P(=O)(O)O)P(=O)(O)O)cc1,77,86
> 100,> 100,20.8,50.3,> 100,O=P(O)(O)C(Nc1cccc(C(F)(F)F)c1)P(=O)(O)O,83,62
> 100,52,> 100,66.4,40,O=P(O)(O)C(Nc1cccc(-c2ccccc2)c1)P(=O)(O)O,102,49
30,2.4,6,49,3.9,O=P(O)(O)C(Nc1ccc(Br)cc1)P(=O)(O)O,94,81
> 100,> 100,42,63.6,> 100,O=P(O)(O)C(Nc1cccc(F)c1)P(=O)(O)O,70,84
> 100,> 100,37.4,70.1,> 100,O=P(O)(O)C(Nc1cccc(Br)c1)P(=O)(O)O,67,72
20,15,20,76,26,O=[N+]([O-])c1ccc(NC(P(=O)(O)O)P(=O)(O)O)cc1,84,76
> 100,30,> 100,60,33.5,O=P(O)(O)C(Nc1ccc(-c2ccccc2)cc1)P(=O)(O)O,88,36
> 100,> 100,6.6,88,> 100,O=P(O)(O)C(Nc1ccc(O)cc1)P(=O)(O)O,101,19.5
> 100,44,2.8,66.2,43,O=P(O)(O)C(Nc1ccc(Oc2ccccc2)cc1)P(=O)(O)O,105,44
